Source: PubChem BioAssay (several laboratories)
Compounds with a hit are over-represented: about 2.5% of the library has one in this group of screens.
RORA act = RORA (human) activation; P35398; CHO-K1 Gal4-RORA LBD luciferase reporter, luminescence; percent increase over mock-subtracted basal signal; activation, % at 10 µM; 65,000 compounds, 1.5% hits;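 active = activation above the mean of all tested compounds plus 3 SD, cut at about 49% in these data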;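 also: 0% = DMSO-treated RORA cells and 100% = added signal equal to DMSO minus mock-transfected cells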
ROCK2 inh = inhibitors of human Rho kinase 2; O75116; purified ROCK2, Kinase-Glo ATP depletion luminescence; inhibition, % at 6 µM; 60,000 compounds, 0.35% hits; AID 604;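 active = inhibition above the screen-wide mean inhibition plus 3 SD, cut at about 18% in these data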;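 also: plate controls were DMSO wells for no effect and Y-27632 control wells after no-enzyme background subtraction for full effect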
PKA kinase inh = inhibitors of human protein kinase A | P17612 | PKA Kemptide phosphorylation, Kinase-Glo ATP luminescence | inhibition, % at 6 µM | 65,000 compounds, 0.1% hits | AID 524;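 active = inhibition above the screen-wide mean inhibition plus 3 SD, cut at about 21% in these data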
SF1 activator = activates the human nuclear receptor SF-1. CHO-K1 Gal4-SF-1 LBD luciferase reporter; % increase over DMSO SF-1-specific signal. 65,000 compounds, 1.9% hits. activation, % at 10 µM;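 active = activation above the mean activation of all tested compounds plus 3 SD, cut at about 50% in these data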
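Test system: CHO-K1 cells with Gal4–hSF-1 LBD chimera plus Gal4-driven luciferase; Input: 4,000 cells/well; Compound: 10 µM only; Times: 20 h compound treatment, 37 °C; Measured by: steady-glow luciferase luminescence, read after 15 min reagent incubation; Measure: percent activation versus DMSO; Control set: DMSO and mock-transfected background; Replicates: one test per compound.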
JNK3 blocker = inhibitors of human JNK3 kinase. 60,000 compounds, 0.61% hits. AID 746. P53779. inhibition, % at 8 µM. purified JNK3 kinase activity, HTS; in the data active = inhibition above about 17%;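 also: 0% = DMSO and 100% = reference inhibitor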
Target sequence (P53779 whole entry, looked up): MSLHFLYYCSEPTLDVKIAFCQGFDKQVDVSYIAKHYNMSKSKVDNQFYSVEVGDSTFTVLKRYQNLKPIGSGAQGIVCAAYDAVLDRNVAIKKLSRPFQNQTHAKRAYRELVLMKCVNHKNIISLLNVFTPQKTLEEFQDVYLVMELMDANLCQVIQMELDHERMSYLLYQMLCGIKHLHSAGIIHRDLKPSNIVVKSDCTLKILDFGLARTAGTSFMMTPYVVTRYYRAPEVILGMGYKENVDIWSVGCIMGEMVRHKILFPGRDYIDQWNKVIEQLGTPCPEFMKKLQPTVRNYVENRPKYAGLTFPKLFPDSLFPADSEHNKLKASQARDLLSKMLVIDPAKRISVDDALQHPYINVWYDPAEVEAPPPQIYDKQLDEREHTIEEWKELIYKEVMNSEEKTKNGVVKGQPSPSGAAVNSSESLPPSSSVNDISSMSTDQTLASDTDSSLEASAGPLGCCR
MT1-MMP txn act = activates MT1-MMP transcription; HT1080 MT1-MMP promoter luciferase reporter, luminescence, overnight; active compounds read high; 86,000 compounds, 0.16% hits; AID 750; activation factor at 10 µM;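 active = activation factor of at least 2 for MT1-MMP transcription at 10 µM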
Numbers without * were called inactive; x = not tested or not shown.

SMILES	RORA act	ROCK2 inh	PKA kinase inh	SF1 activator	JNK3 blocker	MT1-MMP txn act
COc1ccc2c(c1OC)C(=O)N(c1ccccn1)C2	52.2*	-4.5	-2.2	68.7*	-2.6	1.2
CCOC(=O)c1sc2nc(-c3ccco3)c3c(c2c1N)CC(C)(C)OC3	-29.1	1.3	6.8	2.3	-2.6	1
O=C(CSc1nc2ccccc2[nH]1)N1CCCCC1	52.1*	4.4	8.4	47.6	3.4	1.6
C/C(N)=C(/C#N)C(=O)CSc1nnc(-c2ccc(OC(F)F)cc2)o1	39.8	-1.1	2.9	63.0*	-3.1	1.5
CC(NC(=O)c1cc2ccccc2o1)c1cccs1 (stereo not given)	29.9	x	3.6	10.7	x	x
CC(=O)Nc1cnc(NC(=O)c2cccc(F)c2)cc1C	21.6	x	-1.2	76.2*	x	1.6
COc1ccc(OCc2nc3ccccc3[nH]2)cc1	x	x	x	x	x	0.6
CCCCCCN(C(=O)CCCCCN1C(=O)NC(c2ccc(-c3ccccc3)cc2)C(C(=O)OCc2ccccc2)=C1C)C(C(=O)NCCCC)c1ccc(OCC(=O)O)c(C(=O)O)c1 (stereo not given)	x	x	x	x	x	1.1
Nc1nc2ccccc2n1/N=C/c1ccc(Br)cc1	69.5*	6.7	12.9	69.1*	6.5	1.5
O=C(O)CCC(=O)c1c[nH]c2ccccc12	-13.0	3.8	1.5	12.1	1.5	1.2
Cc1ccc2nc(SCC(=O)c3cc(C)n(C)c3C)[nH]c2c1	x	x	x	x	x	1.2
c1ccc(-c2noc(CSc3nnnn3-c3ccccc3)n2)cc1	-12.6	-1.1	7.2	6.4	-4.6	x
O=C(CCN1C(=O)c2ccccc2C1=O)Nc1ccc(-c2cn3ccsc3n2)cc1	17.5	3.7	-1.1	65.2*	3.0	1
COc1cc(Cn2c(-c3nonc3N)nc3ccccc32)ccc1C	2.6	-1.8	-3.6	25.6	-5.4	1.2
COc1cccc(CN(C(=O)c2cc3ccccc3oc2=O)C2CC2)c1	52.5*	-3.2	3.2	16.8	-11.1	1.6
c1ccc(Cn2ncc3c2ncn2nc(-c4ccncc4)nc32)cc1	0.0	8.7	48.5*	9.5	-3.3	1.2
COC(=O)c1cccc(NC(=O)c2cccnc2)c1	x	x	x	x	x	0.9
C=CCn1c(C)cc(C(=O)CSc2nc3ccccc3o2)c1C	10.0	-2.6	-2.9	40.1	-0.2	1.1
O=C(Nc1ccc(-c2cn3ccsc3n2)cc1)C1CC1	8.3	-0.3	4.4	61.3*	-7.0	0.8
CC(=O)C(C)Oc1ccc2c3c(c(=O)oc2c1C)CCCC3 (stereo not given)	59.5*	4.2	7.5	6.7	-1.7	1.2
O=C(c1cc2ccccc2oc1=O)N1CCN(C(=O)C2CCCO2)CC1 (stereo not given)	-7.6	0.6	-2.8	3.0	-0.1	1.3
N#CC1=C(SCC(=O)NC23CC4CC(CC(C4)C2)C3)NC(=O)C(C#N)C12CCCCC2 (stereo not given)	-8.1	-3.0	-4.6	-13.1	-4.7	0.8
Nc1ccc(-c2nc3ccccc3[nH]2)cc1	38.2	-10.8	-11.6	56.0*	-20.2	0.9
O=C(O)C1CCNCC1	x	x	x	x	x	0.9
COc1ccc2nc(NCc3ccccc3)[nH]c2c1	51.7*	5.9	3.2	36.5	-5.2	1.5
SMILES	RORA act	ROCK2 inh	PKA kinase inh	SF1 activator	JNK3 blocker	MT1-MMP txn act
O=C(CSc1ncccc1-c1nc2ccccc2[nH]1)N1CCN(c2ccccc2F)CC1	13.1	-0.3	10.1	-20.4	27.9*	1.1
O=C1CN(c2nnnn2-c2ccccc2)CCN1	x	x	x	x	x	1.1
COc1cc(C(=O)Nc2ccc(N(C)C)cc2)cc(OC)c1OC	84.5*	7.4	10.6	62.3*	-13.9	1.6
Cc1ccccc1-c1noc(-c2ccccc2F)n1	x	x	x	x	x	1.4
Cc1ccc2nc(NCc3ccccc3)[nH]c2c1	37.1	15.4	7.2	67.5*	-2.4	0.7
COc1ccccc1-c1nn2c(-c3ccco3)nnc2s1	36.2	4.7	6.0	59.1*	0.7	1.7
Cc1cccc2cc(=O)[nH]c(C)c12	-26.1	18.4*	8.3	6.5	3.8	1.1
Cn1ccnc1SCC(=O)Nc1ccc(Oc2ccccc2)cc1	60.2*	6.4	10.1	33.4	5.0	1.3
NC(=O)c1ccccc1N/C=C/C(=O)c1ccc(F)cc1	x	x	x	x	x	1.1
Cc1cccc(-n2ncc3c(N4CCC5(CC4)OCCO5)ncnc32)c1	49.0*	6.7	1.4	97.6*	-2.4	1.7
c1csc(-c2cnc3ccccc3n2)c1	95.3*	3.3	0.8	50.0*	25.3*	1.1
O=C1CC(N2CCC(c3nc4ccccc4o3)CC2)C(=O)N1Cc1cccs1 (stereo not given)	-26.0	1.6	5.3	-8.4	-6.4	1.1
CCN1CCN(CCC(=O)Nc2ccccc2OC)CC1	-11.9	12.4	11.2	-2.2	-0.3	1.1
CNC1=C(Cl)C(=O)c2ccncc2C1=O	x	x	x	x	x	1.1
O=C(/C=C/Nc1cccc(O)c1)c1ccccc1	12.4	3.3	1.5	57.4*	3.9	x
COc1cc(/C=N\n2nnnc2N)ccc1OCc1ccc(F)cc1	1.2	18.4*	3.6	-6.7	1.1	1
Cc1ccc2nc(NC(=O)c3cccs3)sc2c1	-13.9	x	6.0	-40.7	x	0.2
COc1ccccc1N1CCN(c2ncnc3c2oc2ccccc23)CC1	56.2*	0.5	-1.7	43.4	0.7	1.2
Cc1ccccc1-c1noc(-c2ccc(O)cc2)n1	100.7*	-0.1	-2.7	33.4	6.0	1.1
CCC(=O)n1nc(-c2ccc(OC)cc2)nc1SC	x	x	x	x	x	1.1
C=CCn1c(SCc2nc3ccccc3[nH]2)nnc1-c1cccc(OC)c1	x	x	x	x	x	1.5
Cc1ccccc1Nc1ncnc2c1cnn2-c1ccccc1	38.5	5.6	6.7	34.1	8.1	1.3
O=C(Nc1ccc(-c2nc3ncccc3o2)cc1)c1ccco1	42.2	-4.0	3.7	63.3*	2.1	1.1
CCOc1ccc(-c2nnn(CC(=O)NCc3ccco3)n2)cc1OCC	x	x	x	x	x	1
COc1cc(C(=O)Nc2ccccn2)cc(OC)c1OC	-1.5	7.5	4.0	6.6	5.1	1.1
CCn1nnc(NC(=O)c2cccc(-c3cc4ccccc4oc3=O)c2)n1	20.0	2.0	4.5	54.7*	12.8	1.6
Oc1ccc(Cl)cc1-c1cc(-c2ccccc2)n[nH]1	12.1	-2.0	3.9	25.4	1.7	1.4
